Experimental data reported in ChEMBL document CHEMBL4257579, “Analogs of penfluridol as chemotherapeutic agents with reduced central nervous system activity” (Bioorg Med Chem Lett, 2018).

How the values were obtained:
[1] = tested on: Lewis lung carcinoma cell line; test: Cytotoxicity against mouse LLC cells harboring […] assessed as reduction in cell viability after 48 hrs by MTT assay; type: functional, cell-based
How it was run: (§1)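 Cells exposed to compounds; viability read at 24, 48 and 72 h. Every experiment run in triplicate.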

NIH3T3 [2] = test: Cytotoxicity against mouse NIH/3T3 cells assessed as reduction in cell viability after 24 hrs by MTT assay; type: cell-based; conditions: NIH3T3, 24 h; how it was run: as §1
NIH3T3 [3] = test: Cytotoxicity against mouse NIH/3T3 cells assessed as reduction in cell viability after 48 hrs by MTT assay; type: cell-based; conditions: NIH3T3, 48 h; how it was run: as §1
NIH3T3 [4] = test: Cytotoxicity against mouse NIH/3T3 cells assessed as reduction in cell viability after 72 hrs by MTT assay; type: cell-based; conditions: NIH3T3, 72 h; how it was run: as §1
[5] = target: 5-hydroxytryptamine receptor 2B (Homo sapiens, UniProt P41595); test: Displacement of [3H]LSD from human 5-HT2B receptor expressed in HEK cells by radioligand binding assay; type: cell-based
Sequence of 5-hydroxytryptamine receptor 2B (P41595 whole entry): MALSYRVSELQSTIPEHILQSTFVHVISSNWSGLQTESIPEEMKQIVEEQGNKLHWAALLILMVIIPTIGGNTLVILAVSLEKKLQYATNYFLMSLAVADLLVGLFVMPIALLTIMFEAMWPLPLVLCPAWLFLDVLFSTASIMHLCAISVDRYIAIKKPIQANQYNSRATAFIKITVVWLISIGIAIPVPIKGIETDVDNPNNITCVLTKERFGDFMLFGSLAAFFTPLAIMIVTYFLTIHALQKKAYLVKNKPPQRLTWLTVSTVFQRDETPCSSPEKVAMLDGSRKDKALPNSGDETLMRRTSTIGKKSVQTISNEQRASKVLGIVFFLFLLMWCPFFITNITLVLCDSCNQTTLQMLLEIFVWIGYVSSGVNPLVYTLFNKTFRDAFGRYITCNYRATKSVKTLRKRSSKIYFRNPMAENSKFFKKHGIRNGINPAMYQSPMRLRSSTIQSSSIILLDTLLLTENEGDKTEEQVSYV

[6] = target: Kappa-type opioid receptor (Homo sapiens, UniProt P41145); test: Displacement of [3H]U69593 from KOR (unknown origin) expressed in HEK cells by radioligand binding assay relative to control; type: cell-based; design: concentration or dose not given beside the values; conditions: concentration not given here
Sequence of Kappa-type opioid receptor (P41145 whole entry): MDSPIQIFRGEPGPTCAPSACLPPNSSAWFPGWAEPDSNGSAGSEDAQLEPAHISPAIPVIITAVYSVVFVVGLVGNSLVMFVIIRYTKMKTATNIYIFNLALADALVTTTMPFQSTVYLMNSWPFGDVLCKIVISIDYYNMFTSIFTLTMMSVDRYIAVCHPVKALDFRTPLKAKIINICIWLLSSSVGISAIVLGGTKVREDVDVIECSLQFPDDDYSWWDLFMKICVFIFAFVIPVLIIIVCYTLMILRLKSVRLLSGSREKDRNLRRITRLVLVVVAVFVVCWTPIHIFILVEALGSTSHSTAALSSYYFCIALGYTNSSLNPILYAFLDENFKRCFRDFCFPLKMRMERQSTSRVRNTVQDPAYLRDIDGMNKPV

Mu-type opioid receptor [7] = target: T1, Mu-type opioid receptor (Homo sapiens, UniProt P35372); test: Displacement of [3H]DAMGO from human MOR expressed in HEK cells by radioligand binding assay relative to control; type: cell-based; design: concentration or dose not given beside the values; conditions: concentration not given here
T1 sequence (P35372 whole entry): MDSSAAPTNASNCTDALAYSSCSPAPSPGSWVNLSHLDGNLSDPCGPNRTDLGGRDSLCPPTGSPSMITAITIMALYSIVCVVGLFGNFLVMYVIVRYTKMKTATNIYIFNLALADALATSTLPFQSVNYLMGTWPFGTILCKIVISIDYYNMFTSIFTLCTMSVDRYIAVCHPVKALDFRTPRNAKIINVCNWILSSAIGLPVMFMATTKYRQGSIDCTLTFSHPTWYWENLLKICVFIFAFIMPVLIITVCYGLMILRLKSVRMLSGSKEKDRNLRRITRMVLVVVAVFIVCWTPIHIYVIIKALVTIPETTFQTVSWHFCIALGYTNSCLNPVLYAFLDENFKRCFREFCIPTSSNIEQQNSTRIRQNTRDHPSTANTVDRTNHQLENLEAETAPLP

D(2) dopamine receptor [8] = target: T2, D(2) dopamine receptor (Homo sapiens, UniProt P14416); test: Displacement of [3H]N-methylspiperone from human dopamine D2 receptor expressed in stable fibroblast cells by radioligand binding assay relative to control; type: cell-based; design: concentration or dose not given beside the values; conditions: concentration not given here
T2 sequence (P14416 whole entry): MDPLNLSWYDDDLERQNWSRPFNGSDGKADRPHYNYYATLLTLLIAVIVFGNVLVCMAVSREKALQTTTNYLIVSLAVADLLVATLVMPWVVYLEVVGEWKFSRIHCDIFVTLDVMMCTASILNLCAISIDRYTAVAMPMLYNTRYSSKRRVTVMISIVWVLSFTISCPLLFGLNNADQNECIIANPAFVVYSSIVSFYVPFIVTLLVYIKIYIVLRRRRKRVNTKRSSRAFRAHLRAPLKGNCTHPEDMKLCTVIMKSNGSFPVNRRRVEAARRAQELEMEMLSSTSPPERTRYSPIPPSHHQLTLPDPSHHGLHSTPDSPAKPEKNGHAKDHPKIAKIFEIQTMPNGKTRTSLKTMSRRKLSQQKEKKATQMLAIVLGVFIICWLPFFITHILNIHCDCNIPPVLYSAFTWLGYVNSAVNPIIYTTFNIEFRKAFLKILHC

[9] = target: T3, 5-hydroxytryptamine receptor 2C (Homo sapiens) (UniProt P28335); test: Displacement of [3H]Mesulergine from human 5-HT2C receptor expressed in HEK293FlpIN cells by radioligand binding assay relative to control; type: cell-based; design: concentration or dose not given beside the values; conditions: concentration not given here
T3 sequence (whole entry): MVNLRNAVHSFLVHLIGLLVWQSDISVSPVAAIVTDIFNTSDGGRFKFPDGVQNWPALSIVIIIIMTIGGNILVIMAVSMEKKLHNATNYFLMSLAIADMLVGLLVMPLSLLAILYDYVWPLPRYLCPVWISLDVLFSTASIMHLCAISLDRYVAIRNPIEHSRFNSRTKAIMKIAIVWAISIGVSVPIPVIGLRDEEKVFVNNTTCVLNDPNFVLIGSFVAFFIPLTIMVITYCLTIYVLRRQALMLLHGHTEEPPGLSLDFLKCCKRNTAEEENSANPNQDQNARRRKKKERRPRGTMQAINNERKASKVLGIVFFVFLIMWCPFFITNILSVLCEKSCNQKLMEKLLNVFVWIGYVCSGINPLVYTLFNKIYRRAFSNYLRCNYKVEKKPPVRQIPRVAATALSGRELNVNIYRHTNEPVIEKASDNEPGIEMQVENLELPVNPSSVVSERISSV

[10] = target: 5-hydroxytryptamine receptor 6 (Homo sapiens, UniProt P50406); test: Displacement of [3H]LSD from human 5-HT6 receptor expressed in HEK cells by radioligand binding assay relative to control; type: cell-based; design: concentration or dose not given beside the values; conditions: concentration not given here
Sequence of 5-hydroxytryptamine receptor 6 (P50406 whole entry): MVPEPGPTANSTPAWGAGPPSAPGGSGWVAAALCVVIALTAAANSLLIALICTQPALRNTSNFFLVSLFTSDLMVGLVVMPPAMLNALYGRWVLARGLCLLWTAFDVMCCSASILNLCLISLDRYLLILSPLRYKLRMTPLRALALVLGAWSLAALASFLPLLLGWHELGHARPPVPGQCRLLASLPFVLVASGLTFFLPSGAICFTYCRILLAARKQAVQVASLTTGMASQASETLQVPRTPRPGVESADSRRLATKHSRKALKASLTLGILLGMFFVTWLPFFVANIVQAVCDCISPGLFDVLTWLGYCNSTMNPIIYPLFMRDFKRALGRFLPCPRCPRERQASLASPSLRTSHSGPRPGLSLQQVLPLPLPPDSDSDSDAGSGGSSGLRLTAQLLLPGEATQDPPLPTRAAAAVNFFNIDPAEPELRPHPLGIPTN

[11] = target: T4, 5-hydroxytryptamine receptor 1A (Homo sapiens) (UniProt P08908); test: Displacement of [3H]-Way100635 from human 5HT1A receptor expressed in stable CHO cell membranes by radioligand binding assay relative to control; design: concentration or dose not given beside the values; conditions: concentration not given here
T4 sequence (whole entry): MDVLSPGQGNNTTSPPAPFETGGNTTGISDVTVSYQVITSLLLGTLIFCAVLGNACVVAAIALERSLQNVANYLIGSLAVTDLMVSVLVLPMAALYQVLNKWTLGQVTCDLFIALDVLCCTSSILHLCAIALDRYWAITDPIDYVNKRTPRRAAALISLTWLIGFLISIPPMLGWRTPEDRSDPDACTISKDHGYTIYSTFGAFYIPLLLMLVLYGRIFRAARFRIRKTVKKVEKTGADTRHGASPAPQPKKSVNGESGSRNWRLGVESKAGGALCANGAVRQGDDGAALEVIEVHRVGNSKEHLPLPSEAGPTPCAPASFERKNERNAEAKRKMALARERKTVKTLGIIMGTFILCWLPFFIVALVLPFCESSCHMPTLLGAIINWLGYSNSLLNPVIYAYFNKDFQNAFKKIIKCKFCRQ

Histamine H2 receptor [12] = target: T5, Histamine H2 receptor (Homo sapiens, UniProt P25021); test: Displacement of [3H]Cimetidine from human H2 receptor expressed in HEK cells by radioligand binding assay; type: cell-based
T5 sequence (P25021 whole entry): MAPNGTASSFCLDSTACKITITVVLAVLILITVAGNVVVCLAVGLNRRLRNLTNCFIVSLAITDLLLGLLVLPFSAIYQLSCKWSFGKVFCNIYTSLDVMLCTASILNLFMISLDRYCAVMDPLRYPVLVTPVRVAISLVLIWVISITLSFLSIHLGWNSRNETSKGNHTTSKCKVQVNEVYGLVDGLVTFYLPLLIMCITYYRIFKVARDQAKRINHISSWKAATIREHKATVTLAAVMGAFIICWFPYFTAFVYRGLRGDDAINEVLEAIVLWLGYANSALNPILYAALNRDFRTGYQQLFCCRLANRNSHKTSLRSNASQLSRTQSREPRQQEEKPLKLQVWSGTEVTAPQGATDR

Mu-type opioid receptor [13] = target: T1, Mu-type opioid receptor; test: Displacement of [3H]DAMGO from human MOR expressed in HEK cells by radioligand binding assay; type: cell-based
D(4) dopamine receptor = target: T6, D(4) dopamine receptor (Homo sapiens, UniProt P21917); test: Displacement of [3H]N-methylspiperone from human dopamine D4 receptor by radioligand binding assay
T6 sequence (P21917 whole entry): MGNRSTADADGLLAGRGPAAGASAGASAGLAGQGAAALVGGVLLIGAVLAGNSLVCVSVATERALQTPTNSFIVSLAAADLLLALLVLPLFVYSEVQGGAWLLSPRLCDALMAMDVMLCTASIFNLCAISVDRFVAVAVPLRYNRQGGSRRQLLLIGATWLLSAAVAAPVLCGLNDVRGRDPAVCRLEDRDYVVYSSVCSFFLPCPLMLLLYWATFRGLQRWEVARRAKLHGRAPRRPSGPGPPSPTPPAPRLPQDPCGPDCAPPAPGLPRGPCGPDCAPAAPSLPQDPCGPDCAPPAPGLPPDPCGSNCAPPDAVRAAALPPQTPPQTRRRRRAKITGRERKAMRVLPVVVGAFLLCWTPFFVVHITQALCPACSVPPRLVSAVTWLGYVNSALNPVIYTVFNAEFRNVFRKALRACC

D(3) dopamine receptor = D(3) dopamine receptor (Homo sapiens, UniProt P35462); test: Displacement of [3H]N-methylspiperone from human dopamine D3 receptor expressed in HEK293T cells by radioligand binding assay; type: cell-based
Sequence of D(3) dopamine receptor (P35462 whole entry): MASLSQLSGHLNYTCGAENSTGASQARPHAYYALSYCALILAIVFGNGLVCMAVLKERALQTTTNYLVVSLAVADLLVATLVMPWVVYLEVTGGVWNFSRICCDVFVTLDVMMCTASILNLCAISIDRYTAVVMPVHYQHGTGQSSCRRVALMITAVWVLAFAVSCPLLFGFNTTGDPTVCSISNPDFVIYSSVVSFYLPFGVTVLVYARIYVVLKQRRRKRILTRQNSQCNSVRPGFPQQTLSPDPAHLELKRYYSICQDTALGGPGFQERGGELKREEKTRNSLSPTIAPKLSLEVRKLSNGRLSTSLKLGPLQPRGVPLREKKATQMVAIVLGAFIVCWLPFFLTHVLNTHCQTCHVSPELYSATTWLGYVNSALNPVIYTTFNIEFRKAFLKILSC

D(2) dopamine receptor [14] = target: T2, D(2) dopamine receptor; test: Displacement of [3H]N-methylspiperone from human dopamine D2 receptor expressed in stable fibroblast cells by radioligand binding assay; type: cell-based
Histamine H2 receptor [15] = target: T5, Histamine H2 receptor; test: Displacement of [3H]Cimetidine from human H2 receptor expressed in HEK cells by radioligand binding assay relative to control; type: cell-based; design: concentration or dose not given beside the values; conditions: concentration not given here
D(1B) dopamine receptor = D(1B) dopamine receptor (Homo sapiens, UniProt P21918); test: Displacement of [3H]SCH23390 from human dopamine D5 receptor expressed in HEK293T cells by radioligand binding assay relative to control; type: cell-based; design: concentration or dose not given beside the values; conditions: concentration not given here
Sequence of D(1B) dopamine receptor (P21918 whole entry): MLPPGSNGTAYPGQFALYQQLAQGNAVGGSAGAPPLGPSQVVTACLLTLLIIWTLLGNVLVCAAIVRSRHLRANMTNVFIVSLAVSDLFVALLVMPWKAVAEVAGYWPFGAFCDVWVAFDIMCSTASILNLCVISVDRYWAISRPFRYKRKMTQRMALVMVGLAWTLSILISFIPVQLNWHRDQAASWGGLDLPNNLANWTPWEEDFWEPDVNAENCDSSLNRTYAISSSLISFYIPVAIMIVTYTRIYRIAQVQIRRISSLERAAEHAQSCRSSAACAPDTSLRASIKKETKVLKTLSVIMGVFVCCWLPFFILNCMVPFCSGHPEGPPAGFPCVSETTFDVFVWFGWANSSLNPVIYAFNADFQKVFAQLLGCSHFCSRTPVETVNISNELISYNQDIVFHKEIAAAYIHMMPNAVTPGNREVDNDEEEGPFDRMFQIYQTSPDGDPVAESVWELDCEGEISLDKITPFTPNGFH

[16] = target: Sodium-dependent noradrenaline transporter (Homo sapiens, UniProt P23975); test: Displacement of [3H]Nisoxetine from human NET expressed in HEK cells by radioligand binding assay; type: cell-based
Sequence of Sodium-dependent noradrenaline transporter (P23975 whole entry): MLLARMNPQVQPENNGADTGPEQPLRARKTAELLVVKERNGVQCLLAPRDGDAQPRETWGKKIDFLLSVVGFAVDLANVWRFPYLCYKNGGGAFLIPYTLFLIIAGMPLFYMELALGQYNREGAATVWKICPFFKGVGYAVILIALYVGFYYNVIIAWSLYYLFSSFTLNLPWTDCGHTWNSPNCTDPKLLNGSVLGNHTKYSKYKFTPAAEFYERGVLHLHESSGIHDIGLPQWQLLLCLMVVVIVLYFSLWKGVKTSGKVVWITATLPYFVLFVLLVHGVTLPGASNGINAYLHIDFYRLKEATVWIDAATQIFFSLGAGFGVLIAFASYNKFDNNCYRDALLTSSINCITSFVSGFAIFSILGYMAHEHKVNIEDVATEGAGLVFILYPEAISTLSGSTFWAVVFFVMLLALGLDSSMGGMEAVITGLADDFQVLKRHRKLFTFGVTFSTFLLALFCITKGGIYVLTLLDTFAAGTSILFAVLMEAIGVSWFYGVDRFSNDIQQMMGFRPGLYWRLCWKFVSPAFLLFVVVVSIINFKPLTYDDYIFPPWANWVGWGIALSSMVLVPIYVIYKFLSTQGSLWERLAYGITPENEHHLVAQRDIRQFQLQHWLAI

[17] = target: T7, Sodium-dependent dopamine transporter (Homo sapiens, UniProt Q01959); test: Displacement of [3H]WIN35428 from human DAT expressed in HEK cells by radioligand binding assay; type: cell-based
[18] = target: Delta-type opioid receptor (Homo sapiens, UniProt P41143); test: Displacement of [3H]DADLE from human DOR expressed in HEK cells by radioligand binding assay; type: cell-based
Sequence of Delta-type opioid receptor (P41143 whole entry): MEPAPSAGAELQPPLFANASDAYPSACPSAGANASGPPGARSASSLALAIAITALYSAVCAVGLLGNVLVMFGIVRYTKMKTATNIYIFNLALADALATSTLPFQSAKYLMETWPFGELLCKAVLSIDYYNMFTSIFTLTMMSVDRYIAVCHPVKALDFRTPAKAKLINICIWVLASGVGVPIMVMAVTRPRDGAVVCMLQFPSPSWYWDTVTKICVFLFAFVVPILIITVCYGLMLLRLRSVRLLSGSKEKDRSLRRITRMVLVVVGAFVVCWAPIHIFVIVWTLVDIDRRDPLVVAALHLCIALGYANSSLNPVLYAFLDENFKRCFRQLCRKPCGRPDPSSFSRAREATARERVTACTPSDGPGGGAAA

D(1A) dopamine receptor = D(1A) dopamine receptor (Homo sapiens, UniProt P21728); test: Displacement of [3H]SCH23390 from human dopamine D1 receptor expressed in HEK293T cells by radioligand binding assay; type: cell-based
Sequence of D(1A) dopamine receptor (P21728 whole entry): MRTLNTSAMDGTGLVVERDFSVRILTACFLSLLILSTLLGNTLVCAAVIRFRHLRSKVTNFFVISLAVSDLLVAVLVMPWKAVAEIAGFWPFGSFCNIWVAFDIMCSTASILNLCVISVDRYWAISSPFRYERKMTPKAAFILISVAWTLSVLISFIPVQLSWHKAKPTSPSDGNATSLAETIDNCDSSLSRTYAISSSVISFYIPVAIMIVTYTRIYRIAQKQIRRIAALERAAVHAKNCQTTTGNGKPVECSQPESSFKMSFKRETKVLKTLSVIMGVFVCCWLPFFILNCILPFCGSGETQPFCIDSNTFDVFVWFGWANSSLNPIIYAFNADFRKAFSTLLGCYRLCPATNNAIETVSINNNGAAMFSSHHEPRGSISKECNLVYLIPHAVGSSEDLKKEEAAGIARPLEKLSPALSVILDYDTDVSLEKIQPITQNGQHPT

[19] = target: T7, Sodium-dependent dopamine transporter; test: Displacement of [3H]WIN35428 from human DAT expressed in HEK cells by radioligand binding assay relative to control; type: cell-based

| SMILES | IC50 [1] [µM] | IC50 (NIH3T3 [2]) [µM] | IC50 (NIH3T3 [3]) [µM] | IC50 (NIH3T3 [4]) [µM] | Ki ([5]; read-out: Ki) [µM] | inhibition [6] [%] | inhibition (Mu-type opioid receptor [7]) [%] | inhibition (D(2) dopamine receptor [8]) [%] | inhibition [9] [%] | inhibition [10] [%] | inhibition [11] [%] | Ki (Mu-type opioid receptor [13]) [µM] | Ki (D(4) dopamine receptor) [µM] | Ki (D(3) dopamine receptor) [µM] | Ki (D(2) dopamine receptor [14]) [µM] | inhibition (Histamine H2 receptor [15]) [%] | inhibition (D(1B) dopamine receptor) [%] | Ki [16] [µM] | Ki [17] [µM] | Ki ([18]; read-out: Ki) [µM] | other results |
| --- | --- | --- | --- | --- | --- | --- | --- | --- | --- | --- | --- | --- | --- | --- | --- | --- | --- | --- | --- | --- | --- |
| OC1(c2ccc(Cl)c(C(F)(F)F)c2)CCN(CCCC=C(c2ccc(F)cc2)c2ccc(F)cc2)CC1 | 12 | 37.2 | 14.8 | 7.1 | 2.2 | 80.9 | 90.6 | 87.3 | 77.2 | 54.4 | 71.2 | 0.328 | 1.64 | 0.552 | 0.317 | 82.6 |  |  |  |  | Ki (Histamine H2 receptor [12]; read-out: Ki): 0.526 µM |
| OC1(c2ccc(Cl)c(C(F)(F)F)c2)CCN(CCCC(c2ccccc2)c2ccccc2)CC1 | 6.6 | 12.2 | 12 | 9.8 | 0.374 | 98 | 90.3 | 100 | 82.9 | 72.8 | 97.2 | 0.07 | 0.058 | 0.062 | 0.038 | 89.5 | 89.4 | 0.518 | 0.121 | 1.53 | Ki (Histamine H2 receptor [12]; read-out: Ki): 0.278 µM; Ki (D(1A) dopamine receptor): 0.135 µM; inhibition (INH) [19]: 87.5% |
| COc1ccc(N(CCCCN2CCC(O)(c3ccc(Cl)c(C(F)(F)F)c3)CC2)c2ccc(OC)cc2)cc1 | 4 | 8.7 | 11 | 11.2 | 0.729 | 65.8 | 76.8 | 60 | 72.6 | 50 | 57.3 | 8.25 | 0.459 | 0.437 | 0.417 |  | 83.5 | 1.44 | 0.622 | 10 | Ki (Histamine H2 receptor [12]): Not Active; Ki (D(1A) dopamine receptor): 10 µM; inhibition (INH) [19]: 91.3% |
| OC1(c2ccc(Cl)c(C(F)(F)F)c2)CCN(CCCCCc2ccc(F)cc2)CC1 | 11.9 | 13.2 | 11.8 | 9.8 |  | 78.3 | 86.2 | 81.8 | 57.7 | 24.7 | 77.2 | 0.536 | 0.132 |  | 0.46 | 69.2 |  |  |  |  | Ki [5]: Not Active; Ki (Histamine H2 receptor [12]; read-out: Ki): 0.401 µM; Ki [18]: Not Active |
| OC1(c2ccc(Cl)c(C(F)(F)F)c2)CCN(CCCC(c2ccc(F)cc2)c2ccc(F)cc2)CC1 [PENFLURIDOL] | 4.2 | 6.03 | 6.09 | 6.01 | 0.184 | 94.6 | 87 | 71.5 | 95.3 | 96 | 100 | 0.867 |  | 0.136 | 0.159 | 98.4 | 82.9 | 0.588 | 1.71 | 1.71 | Ki (D(1A) dopamine receptor): 0.147 µM; inhibition (INH) [19]: 89.1% |
| OC1(c2ccc(Cl)c(C(F)(F)F)c2)CCN(CCCN(c2ccc(F)cc2)c2ccc(F)cc2)CC1 | 5.7 | 6.8 | 5.6 | 4 | 0.177 | 69.8 | 97.4 | 66.4 | 86.7 | 86.4 | 94.2 | 0.902 | 0.025 | 0.474 | 0.148 | 98.3 | 100 | 0.902 | 1.19 | 1.56 | Ki (Histamine H2 receptor [12]; read-out: Ki): 0.252 µM; Ki (D(1A) dopamine receptor): 0.3 µM; inhibition (INH) [19]: 83.4% |
| OC1(c2ccc(Cl)c(C(F)(F)F)c2)CCN(CCCCN(c2ccc(F)cc2)c2ccc(F)cc2)CC1 | 10.6 | 12.1 | 11.6 | 6.4 | 0.509 | 70.3 | 61.5 | 65.8 | 77.5 | 68 | 82.2 | 10 | 10 | 0.782 | 0.55 |  | 84.6 | 0.458 | 10 | 10 | Ki (Histamine H2 receptor [12]): Not Active; Ki (D(1A) dopamine receptor): 10 µM; inhibition (INH) [19]: 86.6% |
| OC1(c2ccc(Cl)c(C(F)(F)F)c2)CCN(CCCCC(c2ccc(F)cc2)c2ccc(F)cc2)CC1 | 4.1 | 6.5 | 5.3 | 4.1 | 0.423 | 96 | 89 | 99.2 | 89 | 80 | 85 | 0.356 | 0.385 | 0.209 | 0.194 | 94 | 88.2 | 0.077 | 0.529 | 1.41 | Ki (Histamine H2 receptor [12]; read-out: Ki): 0.546 µM; Ki (D(1A) dopamine receptor): 0.798 µM; inhibition (INH) [19]: 91.6% |
